Assay outcomes deposited in PubChem by The Scripps Research Institute Molecular Screening Center.
OX1R antag-1 = blocks the human orexin 1 receptor. O43613. CHO/OX1R cells, Fluo-8 calcium fluorescence, orexin A. inhibition, % at 5 µM. 0.43% of 330,000 active. AID 434989;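 active = inhibition above its plate's threshold, mean inhibition of all tested compounds on the plate plus 3 SD, cut at about 37% in these data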;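 note: 0% = orexin A challenge wells and 100% = SB-334867-A antagonist wells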
Target sequence (O43613 whole entry, looked up): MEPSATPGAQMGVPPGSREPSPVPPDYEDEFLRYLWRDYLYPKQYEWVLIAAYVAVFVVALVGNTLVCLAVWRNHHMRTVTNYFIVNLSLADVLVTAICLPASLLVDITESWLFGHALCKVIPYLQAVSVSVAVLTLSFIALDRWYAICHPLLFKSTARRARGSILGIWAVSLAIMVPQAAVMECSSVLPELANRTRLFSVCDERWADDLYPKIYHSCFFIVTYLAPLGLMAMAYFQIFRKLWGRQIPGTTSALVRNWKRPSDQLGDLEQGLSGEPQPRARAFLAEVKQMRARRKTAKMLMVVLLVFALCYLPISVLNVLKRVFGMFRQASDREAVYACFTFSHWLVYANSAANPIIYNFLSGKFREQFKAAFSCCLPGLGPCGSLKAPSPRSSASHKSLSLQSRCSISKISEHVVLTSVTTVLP
OX1R antag-2 = antagonists of human orexin 1 receptor (OX1R); O43613; OX1R-expressing cells, FRET antagonist read-out; inhibition, % at 6.6 µM; 1.8% of 330,000 active; AID 485270; in the data active = inhibition mostly above about 38%, no sharp cut-off; inactive = mostly below about 40%;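 note: 0% = agonist challenge alone and 100% = reference antagonist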
GPR7 antagonist = human neuropeptides B/W receptor 1 antagonism | P48145 | GPR7-expressing cells, fluorescence antagonist assay | inhibition, % at 4.4 µM | 1.1% of 290,000 active; in the data active = inhibition above about 16%, passing the limit was not always enough;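 note: cells stimulated with the agonist NPW; 0% = agonist with vehicle and 100% = vehicle without agonist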
CHO parental Ca = counter-screen: ATP calcium response change in parental CHO cells; parental CHO-K1, ATP-induced calcium, Fluo-8 fluorescence; inhibition, % at 5.6 µM; 0.63% of 330,000 active; AID 463079;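 active = inhibition above that plate's mean sample inhibition plus 3 SD, cut at about 26% in these data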;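 note: 0% = ATP-challenged DMSO wells and 100% = DMSO wells without ATP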
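Test system: untransfected parental CHO cell line. Compound: one dose, 5.6 µM nominal. Detection: intracellular calcium via Fluo-8 no-wash fluorescent dye. Measure: % inhibition. Benchmarks: ATP-challenged DMSO wells low, unchallenged DMSO wells high.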
GalR3 antagonist = antagonists of human GalR3 | 0.44% of 360,000 active | HEK293 GalR3-CNG cAMP membrane potential fluorescence; galR3 body fused to GalR1 C-terminus | inhibition, % at 3 µM | O60755;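 active = inhibition above the screen-wide average plus 3 SD, cut at about 13% in these data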;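 note: forskolin and galanin both at EC90 stimulate the cells; cAMP rise reported by CNG channel membrane potential dye signal; 0% = forskolin plus galanin with DMSO and 100% = forskolin alone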
Target sequence (O60755 1-299 limits assumed): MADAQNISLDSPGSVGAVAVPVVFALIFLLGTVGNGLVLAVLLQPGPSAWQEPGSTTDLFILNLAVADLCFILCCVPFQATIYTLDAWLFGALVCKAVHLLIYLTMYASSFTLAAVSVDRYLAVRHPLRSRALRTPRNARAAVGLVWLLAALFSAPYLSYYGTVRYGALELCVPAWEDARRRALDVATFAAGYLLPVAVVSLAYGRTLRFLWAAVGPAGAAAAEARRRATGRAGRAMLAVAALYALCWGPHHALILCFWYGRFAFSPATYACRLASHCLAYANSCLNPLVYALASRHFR
Active calls of the source: *; . = no result shown. Hits are enriched below; roughly 3.1% of the tested compounds scored in any of these assays.

SMILES | OX1R antag-1 | OX1R antag-2 | GPR7 antagonist | CHO parental Ca | GalR3 antagonist
O=C(OCC#CCSc1nnc(-c2cccc3ccccc23)o1)c1cccs1 | 3.5 | 56.4* | -17.8 | -11.5 | -0.8
COC(=O)[C@]12C[C@H](CC(=O)NCC3CCCCC3)C(=O)N(CCC3=CCCCC3)C1=C[C@H](C(C)(C)C)O[C@@H]2C | . | . | . | . | -2.0
O=C1Nc2ccccc2/C1=N\N=C\c1ccc(O)c(O)c1 | -8.3 | 16.9 | 1.5 | 0.5 | 5.7
Cc1ccc(C(=O)OCC(=O)N(CCc2ccccc2)Cc2ccccc2)cc1S(=O)(=O)N1CCOCC1 | -1.9 | 31.8 | . | -3.9 | 1.6
CC1(C(=O)NS(=O)(=O)c2cccc(C#N)c2)CCN1C(=O)C1(c2ccc(Cl)cc2)CCC1 (stereo not drawn) | . | . | . | . | -6.2
Cc1scc(C(=O)N/N=C/c2ccc([N+](=O)[O-])o2)c1C | -17.8 | 50.7* | -9.2 | -4.7 | -0.7
C[C@H](CO)N1C[C@H](C)[C@@H](CN(C)C(=O)Nc2cc(F)ccc2F)Oc2ncc(-c3cccc(F)c3)cc2C1=O | . | . | . | . | -4.9
COc1ccc(/C=C/c2cc[n+](C(=O)Cc3ccccc3)cc2)cc1 | -10.2 | 72.7* | -5.3 | -1.3 | -5.5
O=C(C(=O)N1CCC(CNS(=O)(=O)c2cccc3ccccc23)CC1)c1cccs1 | . | . | . | . | 0.6
NS(=O)(=O)c1ccc(CCNC(=O)CSc2ccsc2[N+](=O)[O-])cc1 | -12.5 | 43.6* | 0.5 | -17.8 | -2.6
O=C(c1ccc2c3c(cccc13)C(=O)N(O)C2=O)N1CCCCC1 | 7.2 | 71.8* | -2.4 | -3.4 | -0.8
O=C(NC(=S)N1CCN(Cc2ccccc2)CC1)c1ccco1 | -16.9 | -1.3 | -1.8 | 99.6* | 9.3
CC(C)COc1ccc(S(=O)(=O)NNC(=O)c2cc3ccccc3o2)cc1 | 25.6 | 29.3 | -5.2 | 43.0* | -3.6
O=C1C2C3CC4C5C3C1C5C1(SCCS1)C42 (stereo not drawn) | . | . | . | . | -5.6
COc1ccc(NC(=O)C(C)N2c3cccc4cccc(c34)S2(=O)=O)cc1OC (stereo not drawn) | -0.9 | 25.9 | 5.8 | 41.1* | -10.7
COc1ccc(CNC(=O)c2cn(Cc3ccc(S(=O)(=O)N(C)C)cc3)c(=O)s2)cc1 | . | . | . | . | -2.5
NC1(N2SC(S)=C3CCCC=C32)CCCCC1 | . | . | . | . | -6.3
COc1cc(CNCCO)cc(Cl)c1OCc1ccc(Cl)cc1Cl | 24.1 | 7.8 | 58.0* | 3.0 | -6.8
CCCCCCSc1ccc(-c2nc3ccc(C)cn3c2NCCCC)cc1OC | . | . | . | . | -6.6
CC1CCCN(c2cc(N(C)CCO)c([N+](=O)[O-])c3nonc23)C1 (stereo not drawn) | -7.6 | 48.3* | -15.7 | 8.6 | 1.5
Cc1occc(=O)c1OC(=O)Nc1ccc(Cl)c(Cl)c1 | 35.9 | 14.2 | 12.8 | 70.4* | 2.4
COc1cc(C(=O)Oc2cccc(Nc3ncnc4ccccc34)c2)cc(OC)c1OC | 64.1* | 56.1* | -11.0 | 42.6* | -6.1
CCCCc1c(-c2cccc(Cl)c2)ncn1CCc1ccccc1OC | . | . | . | . | -3.0
CC(C)(C)OC(=O)N1CCC2CCN(S(=O)(=O)c3ccccc3)CC21 (stereo not drawn) | . | . | . | . | -6.7
O=C1c2cccc3c(Cl)ccc(c23)C(=O)N1O | 53.2* | 52.3* | -4.5 | 26.9 | 0.2
SMILES | OX1R antag-1 | OX1R antag-2 | GPR7 antagonist | CHO parental Ca | GalR3 antagonist
O=C(Nc1ccc2cccnc2c1)c1ccc(Br)cc1 | 1.8 | 29.7* | -9.9 | -13.2 | -5.3
Cc1ccc(NS(=O)(=O)c2cccc(C(=O)NNC(=O)c3ccco3)c2)c(C)c1 | -23.1 | 28.7 | . | -9.1 | -0.8
O=C(/C=C/c1ccc([N+](=O)[O-])cc1)NCC1CCCO1 (stereo not drawn) | -12.3 | 58.7* | -5.1 | -12.2 | -2.0
CC1CCc2sc(C(=O)NN=C3CCCC3)cc2C1 (stereo not drawn) | . | . | . | . | -7.4
Cc1csc(NC(=O)CSc2nnc(-c3ccoc3C)o2)n1 | -16.4 | 21.2 | 3.0 | -3.5 | -7.3
C/C(=N/OCC(=O)NCCCCCCNC(=O)CO/N=C(/C)c1cccs1)c1cccs1 | -13.8 | 70.6* | 10.4 | -22.7 | -5.1
O=C(Cc1n[nH]c(=O)c2ccccc12)NCc1ccc(Cl)cc1 | -12.3 | 4.0 | -11.0 | -13.7 | -4.8
Cc1nc2ccc(N=NC3=C(O)CC(C)(C)CC3=O)cc2s1 | 11.1 | 61.6* | 10.1 | -7.5 | -2.5
C=CCn1c(C)c(/C=C/c2cc[n+](C)cc2)c2ccccc21 | 1.2 | 47.8* | -0.5 | 16.1 | 7.8
Cc1ccnc(NC(=O)c2cc3ccccc3o2)c1 | -28.6 | 52.7* | . | -19.2 | -3.1
Cc1cc(NC(=O)c2ccccc2NS(=O)(=O)c2c(C)c(C)cc(C)c2C)no1 | -1.7 | 32.0 | -6.7 | -2.8 | 0.5
Nc1c(SCCC(=O)O)ccc2c1C(=O)c1ccccc1C2=O | 5.7 | 42.8* | -2.9 | 11.7 | -11.0
O=[N+]([O-])c1c(NCCCO)cc(SCc2ccco2)c2nonc12 | 0.8 | 61.2* | -1.7 | -4.4 | 10.6
CN1c2cccc3cccc(c23)N(C)C1c1cccs1 | -18.0 | 17.0 | -11.2 | -19.0 | -3.6
Cc1cccc(N(CC(O)CON=C2c3ccccc3-c3ccccc32)S(C)(=O)=O)c1 (stereo not drawn) | 11.5 | 63.1* | -0.8 | -8.7 | -11.7
O=C(NC1CCCCC1)C1CCCN1S(=O)(=O)c1ccc(F)cc1 (stereo not drawn) | 0.5 | 13.8 | 5.9 | -0.9 | -7.0
COC(=O)C1=C(C)N(Cc2ccc(Cl)cc2)C(=S)NC1c1ccccc1 (stereo not drawn) | . | . | . | . | -8.0
C[C@H](CO)N1C[C@H](C)[C@@H](CN(C)C(=O)c2ccc(N3CCN(C)CC3)cc2)OCc2cn(nn2)CCCC1=O | . | . | . | . | -3.7
O=C1NC[C@@H](c2ccccc2)OC(=O)[C@H](Cc2ccc(F)cc2)C/C=C\C[C@H]1CC(=O)N(CCO)Cc1ccccc1 | -24.6 | 12.2 | . | -24.4 | -3.1
NC(Cc1ccc(O)cc1)C(=O)NN=Cc1ccccc1Cl (stereo not drawn) | . | . | . | . | -7.6
COCCn1c(=O)c2ccccc2c2ccccc2c1=O | -4.6 | 17.9 | -11.8 | -0.8 | -6.3
CCCOC(=O)c1ccc(OCC(O)CN2C(=O)NC(C)(C)C2=O)cc1 (stereo not drawn) | -7.0 | 18.7 | -8.2 | 99.2* | -3.6
CCCCNc1c(-c2ccc(OC)c(Sc3ccc(OC)cc3)c2)nc2ccccn12 | 40.9 | 48.0 | . | 45.1* | .
CCN(Cc1ccccc1)C(=O)Cn1c(=O)n(CC(=O)NCc2ccco2)c(=O)c2sccc21 | -0.8 | 51.8* | 2.7 | -4.4 | -5.3
CCCSc1nnc(-c2cccc(S(=O)(=O)N(C)C)c2)n1-c1cc(OC)ccc1OC | -53.0 | 8.2 | 19.8* | -18.6 | -8.4
O=C(CCCN1C(=O)/C(=C/c2cccs2)SC1=S)Nc1ccccc1O | 0.5 | 60.9* | -7.5 | 13.8 | -4.6
O=C(NCCCO)c1cc2ccccc2[nH]1 | -7.5 | 2.2 | -9.8 | -8.5 | -5.6
Cc1noc(C)c1NC(=O)N(C)C[C@@H]1Oc2ncc(Br)cc2C(=O)N([C@@H](C)CO)C[C@@H]1C | . | . | . | . | -4.7
